# From PubChem
# PAFAH2 FP inh: PAFAH2 enzyme inhibitors, primary screen, biochemical, fluorescence polarization, human | actives 0.99% (n = 340,000) | inhibition, % at 3.39 µM | recombinant PAFAH2, FP-rhodamine activity probe;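 active means inhibition above the mean over all tested compounds plus 3 SD, cut at about 30% in these data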;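 further: inhibitors block probe labeling of enzyme so polarization drops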
# mABHD4 FP: ABHD4 inhibitors, primary screen, biochemical, fluorescence polarization, mouse; (Lyso)-N-acylphosphatidylethanolamine lipase (Mus musculus), Q8VD66; AID 720543, 2013; inhibition, % at 8.92 µM; purified mABHD4, FP-Rh probe fluorescence polarization; actives 0.54% (n = 370,000);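 active means inhibition exceeding the mean over every tested compound plus 3 SD, cut at about 30% in these data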
# Target sequence (Q8VD66 whole entry, looked up): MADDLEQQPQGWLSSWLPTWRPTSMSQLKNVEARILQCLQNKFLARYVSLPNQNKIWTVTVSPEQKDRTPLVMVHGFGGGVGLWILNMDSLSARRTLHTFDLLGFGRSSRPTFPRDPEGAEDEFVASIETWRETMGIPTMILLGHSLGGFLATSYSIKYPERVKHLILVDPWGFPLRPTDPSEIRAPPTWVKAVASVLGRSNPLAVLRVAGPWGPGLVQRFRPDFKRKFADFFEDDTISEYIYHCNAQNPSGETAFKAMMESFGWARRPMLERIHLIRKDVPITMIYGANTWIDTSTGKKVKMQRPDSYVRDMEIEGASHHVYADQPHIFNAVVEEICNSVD
#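 Assay system: wild-type mouse ABHD4 protein; compound: single nominal dose of 8.92 µM, 0.89% DMSO final; schedule: 45 min + 60 min at 25 °C; measured by: FP readout, ex 525 nm / em 598 nm; evaluation: % inhibition of FP-Rh probe binding versus controls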
# PAFAH1B2 FP inh: PAFAH1B2 enzyme inhibitors, primary screen, biochemical, fluorescence polarization, human; Platelet-activating factor acetylhydrolase IB subunit alpha2 (Homo sapiens), P68402; recombinant PAFAH1B2, FP-rhodamine activity probe; inhibition, % at 3.39 µM; actives 1.2% (n = 340,000); AID 492953, 2010;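 active means inhibition above the mean of all tested compounds plus 3 SD, cut at about 24% in these data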
# Target sequence (P68402 whole entry, looked up): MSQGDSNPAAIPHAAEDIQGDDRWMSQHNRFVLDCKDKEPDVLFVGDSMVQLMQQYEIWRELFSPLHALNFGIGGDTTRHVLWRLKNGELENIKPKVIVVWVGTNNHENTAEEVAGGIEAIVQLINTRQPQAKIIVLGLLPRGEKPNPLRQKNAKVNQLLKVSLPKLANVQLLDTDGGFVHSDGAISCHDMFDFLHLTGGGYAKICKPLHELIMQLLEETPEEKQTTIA
# HTRA1 inh: HTRA1 serine protease inhibitors, primary screen, biochemical, fluorescence polarization, HTS | recombinant HTRA1, FP-rhodamine activity-based probe | inhibition, % at 5.96 µM | actives 0.5% (n = 340,000); in the data active means inhibition above about 36%
# PAFAH1B3 inh: PAFAH1B3 enzyme inhibitors, primary screen, biochemical, fluorescence polarization, human | actives 0.28% (n = 340,000) | inhibition, % at 3.39 µM | AID 492972, 2010 | Platelet-activating factor acetylhydrolase IB subunit alpha1 (Homo sapiens), Q15102 | recombinant PAFAH1B3, FP-rhodamine probe;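 active means inhibition above the screen-wide average of all tested compounds plus 3 SD, cut at about 25% in these data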
# pPAFAH inh: pPAFAH enzyme inhibitors, primary screen, biochemical, fluorescence polarization, human; Platelet-activating factor acetylhydrolase (Homo sapiens), Q13093; recombinant pPAFAH, FP-rhodamine probe fluorescence polarization; inhibition, % at 3.39 µM; actives 1.5% (n = 330,000); AID 463082, 2010;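 active means inhibition above the mean inhibition across the screen plus 3 SD, cut at about 25% in these data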;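 further: inhibitors block binding of the rhodamine activity-based probe so polarization drops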
# Numbers stand for hits; - = inactive; . = not tested or not shown. Most compounds without a hit are left out; they make up all but 2.8% or so of the library.
SMILES,PAFAH2 FP inh,mABHD4 FP,PAFAH1B2 FP inh,HTRA1 inh,PAFAH1B3 inh,pPAFAH inh
O=C(C[C@@H]1C/C=C/CC[C@@H](Cc2ccc(F)cc2)C(=O)O[C@H](c2ccccc2)CNC1=O)NCCO,-,-,24.2,-,-,-
COc1ccc(N=Nc2cc(-c3ccccc3)ccc2O)cc1,-,-,-,-,-,-
O=C(NNC(=O)C12CC3CC(CC(O)(C3)C1)C2)c1csc(N2CCOCC2)n1,-,-,-,-,-,-
Cc1ccc(-c2nnc(SCC(=O)NNC(=S)Nc3ccccc3)n2C2CCCCC2)cc1,.,-,.,.,.,.
O=C(Nc1nc(-c2ccco2)c(-c2ccco2)s1)C1CCC1,-,-,-,-,-,28
Cc1ccc(-n2c(SCc3ccc(Cl)c(Cl)c3)nnc2-c2ccc(C(C)(C)C)cc2)cc1,.,-,.,.,.,.
O=C(Cc1c[nH]c2ccccc12)Nc1ccc(Nc2cccnc2)c(-c2ccc(F)c(F)c2)c1,.,-,.,.,.,.
COc1ccc([C@@H]2CC=C(C(=O)O)[C@H](c3cccc(Cl)c3)N2S(=O)(=O)c2ccccc2C)cc1,-,-,26,-,-,-
COc1ccc(OCc2cccc(C(=O)O)c2)cc1,-,-,25,-,-,-
COc1ccc(OC)c(NC(=O)CN2CCC(C(=O)c3ccc(C)cc3)CC2)c1,-,-,-,-,-,29
COc1ccc(NS(=O)(=O)c2cccc(C(=O)NNC(=O)NCCCl)c2)cc1,-,-,-,-,-,-
C=CCN=C1NC(c2cccc(F)c2)C(C(=O)OC)=C(C)N1Cc1cccc(C(F)(F)F)c1 (configuration not stated),.,-,.,.,.,.
CN1C(=O)C(C)(C)c2cc(S(=O)(=O)NCc3ccc(Cl)cc3)ccc21,-,-,-,-,-,-
O=C(Nc1ncc(Cc2ccccc2)s1)C1=NCCN1,-,-,-,-,-,-
O=C(C[C@H]1C/C=C/CC[C@H](Cc2ccc(F)cc2)C(=O)O[C@H](c2ccccc2)CNC1=O)NCCO,-,-,30.2,-,-,-
COc1ccc(S[C@]2(C(=O)N3CCN(c4ncccn4)CC3)CC(=O)N(C(=O)CCc3ccccc3)[C@@H]2c2ccc(OC)cc2)cc1,.,-,.,.,.,.
CN(C)S(=O)(=O)c1cccc(-c2nnc(SCCNCCO)n2-c2ccc(F)cc2)c1,-,31,-,-,-,-
CC(=O)c1ccc(OCC(=O)N2CCN(S(=O)(=O)c3ccc(C)cc3C)CC2)cc1,-,-,-,-,-,31.9
CC(C)C[C@H]1COc2cccc(F)c2S(=O)(=O)N1Cc1cn(CCC2OCCCO2)nn1,.,-,.,.,.,.
COc1cccc(C(=O)OCC(=O)Nc2ccc3c(c2)OCCO3)c1,76,-,-,-,-,28
COc1ccc(OC)c(S(=O)(=O)N2CCC(c3cn4ccccc4n3)CC2)c1,.,-,.,.,.,.
O=C(N[C@H]1C/C=C\C[C@H](CC(=O)N(CCO)Cc2ccccc2)C(=O)N[C@H](Cc2c[nH]c3ccccc23)COC1=O)OCC1c2ccccc2-c2ccccc21,-,-,-,-,-,32.8
O=C(O)C(Cc1ccccc1-c1ccccc1)C(=O)O,-,-,27,-,-,-
CCCC1CCC2(CC1)CCC2OC(=S)NCc1cccc(OC)c1 (configuration not stated),.,-,.,.,.,.
Cc1ccc(-c2nc3ccc(C(=O)O)cc3nc2-c2ccc(C)cc2)cc1,-,-,-,-,-,-
SMILES,PAFAH2 FP inh,mABHD4 FP,PAFAH1B2 FP inh,HTRA1 inh,PAFAH1B3 inh,pPAFAH inh
CC(Oc1ccccc1)C(=O)N=C1SC2CS(=O)(=O)CC2N1Cc1ccc(F)cc1 (configuration not stated),-,-,-,-,-,26.1
CCC1Nc2ncnc(N3CCc4ccccc4C3)c2N(Cc2ccc(Cl)cc2)C1=O (configuration not stated),-,-,26,-,-,-
O=C(c1cc(Br)cc(Br)c1)N1CCC(Oc2cccnc2)CC1,.,-,.,.,.,.
O=C(CN1C(=O)C2(OCCCO2)c2ccccc21)NCc1ccc(F)cc1,.,-,.,.,.,.
COc1ccc(NS(=O)(=O)c2ccc(O)c(C(=O)OCC(=O)N3CCCCC3)c2)cc1,-,-,-,-,-,-
O=C1OC(c2ccccc2)=N/C1=C/c1cccc(OC(=O)c2cccs2)c1,-,-,66.3,-,-,-
CC1CC(C)CN(C(=O)Cc2c(C(=O)O)[nH]c3ccc(Cl)cc23)C1 (configuration not stated),-,-,81.0,-,-,-
Cc1nn(-c2ccccc2)c(C)c1/C=C/C(=O)OC(C)C(=O)Nc1ncc(Cl)cc1Cl (configuration not stated),-,-,-,-,-,-
CSc1ccc(S(=O)(=O)NCCSC(C)(C)C)cc1,-,-,-,-,-,28
CC(/C=N/NC(=O)CSc1nnc(SCc2ccc(C)cc2)s1)=C\c1ccco1,.,-,.,.,.,.
COC(=O)C1CN(Cc2cn(Cc3ccc(C)cc3)nn2)CCS(=O)(=O)N1Cc1ccc(F)cc1 (configuration not stated),.,-,.,.,.,.
O=C(COC(=O)C1CCCC1)NCc1ccc(Cl)cc1,-,-,-,-,-,-
COC(=O)[C@]12C[C@H](CC(=O)NCc3ccc(C)o3)C(=O)N(Cc3ccc4c(c3)OCO4)C1=C[C@H](C(C)C)O[C@@H]2C1CC1,.,-,.,.,.,.
CCNC(=O)N(C)[C@H]1C[C@H]2c3[nH]c4c(-c5cccc(C)c5)cccc4c3CCN2C(=O)[C@H]1[C@H](C)O,.,-,.,.,.,.
COc1ccc(NS(=O)(=O)c2ccc(O)c(C(=O)OCC(=O)Nc3ccc4c(c3)OCCO4)c2)cc1,-,-,-,-,-,32
OCCNc1nc(Nc2ccccc2)nc2ccccc12,-,-,-,-,-,-
CC(NC(=O)c1ccc([N+](=O)[O-])o1)C12CC3CC(CC(C3)C1)C2 (configuration not stated),-,-,38.6,-,-,-
CNC(=O)c1cccc(NC(=O)c2cc(-c3ccccc3)nc3c2cnn3C(C)C)c1,-,-,-,-,-,-
COc1cccc(N=Nc2c(N)[nH]n3c(=O)c4c(nc23)CCCC4)c1,.,-,.,.,.,30
O=C(CSc1nnc(-c2cccs2)n1Cc1ccco1)Nc1ccc(Oc2ccccc2)cc1,.,-,.,.,.,.
O=c1[nH]c2c(s1)C(c1ccco1)C1C3CCC(C3)C1S2 (configuration not stated),-,-,57,-,-,-
Cc1ccc(O)c(/C=N/NC(=O)Cc2ccc(Cl)cc2)c1,-,-,-,-,-,-
O=C(c1cc(F)ccc1F)N1CCCC(c2nc(-c3cccs3)no2)C1 (configuration not stated),.,-,.,.,.,.
Fc1ccccc1-c1n[nH]c(=S)n1N=Cc1cccc(OCc2ccccc2)c1,.,-,.,.,.,.
N/C(=N\OC(=O)C12CC3CC(CC(C3)C1)C2)c1ccccn1,-,-,24.1,-,-,-
COc1cccc(C(=O)Nc2ccc3nc(N4CCN(c5ncccn5)CC4)cc(C)c3c2)c1OC,.,.,.,.,.,82
CN(CC(=O)Nc1ccc(F)cc1)C(=O)COC(=O)c1ccc(=O)n(Cc2ccccc2)n1,-,-,-,-,-,29
